Laboratory results published in publication PMC8929370 (Pharmacology Research & Perspectives, 2022).

Columns and labels:
[1] = molecular target: human CB1 (hCB1) receptor (Homo sapiens, UniProt P21554); assay type: binding; conditions: for Rank order (affinity): rank of pKi among EG-018 and 13 analogues
human CB1 [2] = molecular target: T1, human CB1 (Homo sapiens, UniProt P21554); assay: Inhibition of FSK-stimulated cAMP; assay type: cell-based; conditions: for Emax: HEK293, read-out: E MAX (±SEM), %; for Rank order efficacy: cAMP inhibition efficacy ranking
human CB1 [3] = molecular target: T1, human CB1; assay: [35S]GTPγS binding in P2 membranes of HEK293 cells expressing hCB1; assay type: biochemical; conditions: for Rank order efficacy: [35S]-GTPγS efficacy ranking; for Emax: read-out: E MAX (±SEM), %
human CB1 [4] = molecular target: T1, human CB1; assay: Phospho-ERK AlphaLISA assay in 3HA-hCB1 HEK cells; assay type: cell-based; conditions: 10 µM alone
Method in brief: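 3HA-hCB1 HEK cells were plated at 2.5e4/well on poly-D-lysine-coated plates and serum-starved overnight after ~24 h in serum-free high-glucose DMEM with 1 mg/ml BSA. Drugs were made at 2x, prewarmed and dispensed in a 37°C waterbath, staggered so all stimulations ended together. The time course used 31.6 µM. Cells were lysed on ice and pERK read by AlphaLISA SureFire Ultra, in technical duplicate or quadruplicate.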

human CB1 (hCB1) receptor, sequence (P21554 whole entry): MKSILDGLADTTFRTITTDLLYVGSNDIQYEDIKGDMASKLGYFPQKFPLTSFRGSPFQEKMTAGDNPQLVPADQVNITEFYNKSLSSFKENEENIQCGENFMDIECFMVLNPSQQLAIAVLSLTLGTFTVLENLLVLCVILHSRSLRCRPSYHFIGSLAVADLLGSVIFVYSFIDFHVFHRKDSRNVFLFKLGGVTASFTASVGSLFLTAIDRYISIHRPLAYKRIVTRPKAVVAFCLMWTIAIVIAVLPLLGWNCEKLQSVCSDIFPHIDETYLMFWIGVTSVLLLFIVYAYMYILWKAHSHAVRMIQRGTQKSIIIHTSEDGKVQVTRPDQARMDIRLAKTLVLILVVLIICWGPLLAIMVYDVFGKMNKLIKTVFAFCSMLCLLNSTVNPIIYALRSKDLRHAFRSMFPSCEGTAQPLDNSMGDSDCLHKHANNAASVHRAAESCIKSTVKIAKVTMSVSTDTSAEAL
T1 sequence (P21554 whole entry): as above

SMILES | Ki [1] [nM] | Rank order (affinity) [1] | EC50 (human CB1 [2]) [nM] | Emax (human CB1 [2]) [%] | Rank order efficacy (human CB1 [2]) | EC50 (human CB1 [3]) [nM] | Rank order efficacy (human CB1 [3]) | Emax (human CB1 [3]) [%] | agonist response in pERK by compound alone (human CB1 [4]) | right-shift in the potency of the CP55940 response (cAMP) (human CB1 [2]; 10 µM antagonist, E MAX not reduced) | inverse agonism in cAMP assay (human CB1 [2]; concentration-response, compared to SR141716A)
O=C(c1ccc2c(c1)c1ccccc1n2CCN1CCOCC1)c1cc2ccccc2o1 [Compound 146, 1-Benzofuran-2-yl(9-(2-(morpholin-4-yl)ethyl)-9H-carbazol-3-yl)methanone] | 295 | 11 | 355 | 38.5 | 8 | – | – | – | – | – | –
O=C(c1ccc2c(c1)c1ccccc1n2CCCCCO)c1cccc2ccccc12 [Compound 045] | 166 | 9 | 148 | 34.9 | 9 | 257 | 12 | 81.9 | – | – | –
O=C(c1ccc2c(c1)c1ccccc1n2CCN1CCOCC1)c1cc2ccccc2[nH]1 [Compound 142, (9-(2-(Morpholin-4-yl)ethyl)-9H-carbazol-3-yl)(1H-indol-2-yl)methanone] | – | 14 | 1200 | 31.5 | 13 | 6170 | 6 | 123 | – | – | –
O=C(c1ccc2c(c1)c1ccccc1n2CCN1CCOCC1)c1ccnc2ccccc12 [Compound 157, (9-(2-(Morpholin-4-yl)ethyl)-9H-carbazol-3-yl)(quinoline-4-yl)methanone] | 589 | 13 | 91.2 | 13.1 | 14 | 257 | 10 | 88.2 | not driving an agonist response in pERK | approximately 1 log unit | –
O=C(NN1CCCCC1)c1nn(-c2ccc(Cl)cc2Cl)c2c1CCCc1cc(Cl)ccc1-2 [NESS‐0327, reference compound] | – | – | – | – | – | – | – | – | – | – | approximately equivalent inverse agonism to SR141716A
Cc1ccc(C(=O)c2ccc3c(c2)c2ccccc2n3CCN2CCOCC2)c2ccccc12 [Compound 141, (9-(2-(Morpholin-4-yl)ethyl)-9H-carbazol-3-yl)(4-methylnaphthalen-1-yl)methanone] | 148 | 8 | 83.2 | 38.7 | 7 | 355 | 8 | 106 | – | – | –
